Experimental data collected from several papers.
Protocols differ between the studies behind these lines.
UGT1A9: UDP-glucuronosyltransferase 1A9 (UGT1A9, Homo sapiens, UniProt O60656)

| Compound | tested on | assay | test system | conditions | measurement | value |
| --- | --- | --- | --- | --- | --- | --- |
| CC(C)(O)c1cn(-c2ccc(-c3ccc(CO)c(S(C)(=O)=O)c3)cc2)c(Cc2ccccc2Cl)n1 | – | – | cynomolgus monkey, plasma | intravenous, 0.25 mg/kg, single dose | clearance | 61 mL/min/kg |
| CON=C(N)c1ccc(-c2ccc(-c3ccc(C(N)=NOC)cc3)o2)cc1 | Cytochrome P450 1A1 (CYP1A1, Homo sapiens, UniProt P04798) | enzyme activity, substrate | – | – | Km | 0.5 µM |
| N#Cc1cc(NC(=O)[C@H]2c3ccccc3C(=O)N(CC(F)(F)F)[C@@H]2c2cccnc2)ccc1F | – | metabolic stability | dog, liver microsomes | – | half-life | > 4 h |
| CC(=O)c1cc(C(=O)N[C@@H](C)Cn2ccc(-c3ccc(C#N)c(Cl)c3)n2)[nH]n1 | UGT1A9 | enzyme activity, inhibitor | human, liver microsomes | – | IC50 | > 50 µM |
| O=C1CCCCC1=C1Sc2nc3ccc(S(=O)(=O)N4CCCC4)cc3nc2S1 | WI-38 | cell growth or viability, MTT | – | 25 µM, 24 h | viability | 70.8% |
| CC(C)(O)c1cn(-c2ccc(-c3cc(F)c(CO)c(S(C)(=O)=O)c3)cc2)c(C(C)(C)c2cccc(F)c2Cl)n1 | – | – | male cynomolgus monkey, plasma | intravenous, 1 mg/kg, single dose | clearance | 9.4 mL/min/kg |
| N#CC(C(=O)Nc1cccc(C(F)(F)F)c1)=C1Sc2nc3ccc(S(=O)(=O)N4CCCC4)cc3nc2S1 | WI-38 | cell growth or viability, MTT | – | 3.125 µM, 24 h | viability | 100% |
| C[C@H](O)c1cc(C(=O)N[C@@H](C)Cn2ccc(-c3ccc(C#N)c(Cl)c3)n2)n[nH]1 | UGT1A9 | enzyme activity, inhibitor | human, liver microsomes | – | IC50 | > 100 µM |
| CN(CCC(=O)O)C(=O)c1ccc2c(c1)CC[C@@H]1[C@@H]2CC[C@]2(C)C(c3cncc(F)c3)=CC[C@@H]12 | UGT1A9 | enzyme activity, inhibitor | – | – | IC50 | > 30 µM |
